High-throughput results from PubChem.
Shown are actives, neighbours in structure and some others; about 1.9% of the full set was active somewhere.
ADAM17 inh: ADAM17 inhibition, QFRET primary screen; AID 720648; recombinant ADAM17, EDANS/DABCYL FRET peptide cleavage; hit rate 0.83% among 370,000; inhibition, % at 6.95 µM;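 active = inhibition above the mean of compounds lying between control limits plus 3 SD, set per campaign, cut at about 8.5% in these data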
Target sequence (P78536 215-824 limits assumed): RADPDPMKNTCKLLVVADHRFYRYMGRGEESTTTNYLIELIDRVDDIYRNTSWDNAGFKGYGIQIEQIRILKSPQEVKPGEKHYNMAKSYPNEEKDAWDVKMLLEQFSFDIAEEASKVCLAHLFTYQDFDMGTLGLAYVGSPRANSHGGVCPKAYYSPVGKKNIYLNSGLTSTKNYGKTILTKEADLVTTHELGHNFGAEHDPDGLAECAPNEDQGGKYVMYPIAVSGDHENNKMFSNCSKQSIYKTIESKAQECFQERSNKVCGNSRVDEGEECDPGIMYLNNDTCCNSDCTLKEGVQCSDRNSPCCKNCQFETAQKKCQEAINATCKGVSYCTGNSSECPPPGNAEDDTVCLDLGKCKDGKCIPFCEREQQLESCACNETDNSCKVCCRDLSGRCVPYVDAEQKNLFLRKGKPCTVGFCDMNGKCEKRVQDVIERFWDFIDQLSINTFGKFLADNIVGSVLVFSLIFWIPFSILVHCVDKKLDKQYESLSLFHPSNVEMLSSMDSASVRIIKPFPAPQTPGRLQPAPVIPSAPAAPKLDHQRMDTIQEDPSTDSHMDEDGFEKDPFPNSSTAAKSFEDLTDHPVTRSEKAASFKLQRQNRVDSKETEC
FAS-TE inh: blocks the thioesterase domain of human fatty acid synthase; P49327; recombinant FAS-TE, OMFH fluorogenic substrate, fluorescence endpoint; inhibition, % at 15 µM; hit rate 0.67% among 360,000;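 active = compounds whose normalised, plate-corrected inhibition of enzyme fluorescence in the single-dose primary screen is 50% or more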
SENP1 FRET inh: blocks the human SENP1 SUMO protease catalytic domain; Q9P0U3; recombinant SENP1 catalytic domain, CyPet-SUMO1-YPet FRET cleavage; inhibition, % at 10 µM; hit rate 0.21% among 360,000;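 active = inhibition at least 30% at 10 µM, raw YFP signal under a set limit, fluorescence ratio 0.5 to 1.5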
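Test system: hSENP1 catalytic domain, recombinant; Amount: 20 pM final SENP1 enzyme; Medium: Tris pH 8 buffer plus EDTA, NaCl, BME, BSA, NP40, catalase; Schedule: 50 min enzyme reaction, room temperature, light-protected; Technique: FRET fluorescence in CFP and YFP emission channels; Controls: no-enzyme wells low, DMSO-plus-enzyme wells high control.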
ADAM10 inh: ADAM10 inhibition, QFRET primary screen; O14672; recombinant ADAM10, EDANS/DABCYL FRET peptide cleavage, 3 h; inhibition, % at 7 µM; hit rate 0.62% among 370,000; AID 720582;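 active = inhibition above a per-campaign cutoff equal to the mean of compounds falling between control-based bounds plus 3 SD, cut at about 20% in these data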
FAS-TE conf: FAS thioesterase (human) inhibition, confirmation. inhibition, % at 15 µM. recombinant FAS-TE, OMFH fluorogenic substrate, fluorescence. AID 624325. hit rate 45% among 2,300. shares compounds with FAS-TE inh;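 active = compounds inhibiting the enzyme by at least 50% at 15 µM in any one of the replicates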
Hits are given with their value; n = inactive; x = no result given.

SMILES	ADAM17 inh	FAS-TE inh	SENP1 FRET inh	ADAM10 inh	FAS-TE conf
COCCCN1C(=O)[C@H](CC(=O)NCC2CCCCC2)[C@]2(C(=O)OC)CCCCC=C12	n	x	x	n	x
Nc1ccc(Nc2ccccc2)c(Cl)c1	n	n	n	n	x
Cc1ccc(C(=O)NCCSC(C)(C)C)cc1[N+](=O)[O-]	n	56	n	n	56
O=C1C=C(c2ccc(Cl)c(C(F)(F)F)c2)C[C@@H](c2ccc3c(c2)OCO3)C1	n	75	n	n	58
CCC(C)n1c(=S)[nH]c2c(sc3ccc([N+](=O)[O-])cc32)c1=O (configuration not stated)	n	54.4	n	n	50.7
CC(C)C[C@H]1COc2cc(Br)ccc2S(=O)(=O)N1Cc1cn(Cc2ccc(F)cc2)nn1	n	x	x	n	x
COc1ccc(C(=O)NC(C)CCc2ccccc2)cc1[N+](=O)[O-] (configuration not stated)	n	51	n	n	52
CN(C(=O)c1cccc(NC(=O)Cc2ccc(NC(=O)C3CCN(C(=O)C4CC4)CC3)cc2)c1)C1CCC1	n	n	n	n	x
COc1ccc(C2=NOC(COc3ccc([N+](=O)[O-])cc3)C2)cc1 (configuration not stated)	n	53.7	n	n	n
O=C(O)c1cc([N+](=O)[O-])ccc1NCCCc1ccccc1	n	n	n	n	x
CC(=O)Nc1ccc(NC(=O)c2ccccc2S(=O)(=O)c2ccc([N+](=O)[O-])cc2)cc1	n	59	n	n	64
O=C(COC(=O)CCc1ccccc1)Nc1cc([N+](=O)[O-])ccc1F	x	73.0	n	x	67.0
CCC(C)NC(=O)C1CCN(S(=O)(=O)c2ccc3[nH]c(=O)oc3c2)CC1 (configuration not stated)	n	x	x	n	x
C=CCN(CC#CC1=CCCCC1)Cc1ccccc1	n	x	x	n	x
O=C(O)CC(NC(=O)CC(c1ccccc1)c1ccccc1)c1cccc([N+](=O)[O-])c1 (configuration not stated)	n	56	n	n	66
Cc1ccc(S(=O)(=O)N(C(=O)c2ccco2)c2cc3sc(=O)oc3c3ccccc23)cc1	n	53	n	n	n
O=[N+]([O-])c1ccc(N2CCN(S(=O)(=O)c3ccc(Cl)c(Cl)c3)CC2)cc1NCCN1CCOCC1	n	71	n	n	n
Cc1csc(=O)n1CC(=O)OCc1nnc(-c2ccc([N+](=O)[O-])cc2)o1	n	n	n	n	x
CCOC1=C2[C@@H](CN(S(=O)(=O)c3ccc(C)cc3)[C@H]2c2ccc(Cl)cc2)[C@H]2C(=O)N(c3ccccc3)C(=O)[C@H]2C1	n	62.0	n	n	n
CCn1c2ccccc2c2cc(NC(=O)COC(=O)c3cc(OC)c(OC)cc3OC)ccc21	n	63.5	n	n	n
COc1ccc(NC(=O)/C(C#N)=C/c2c(C)nn(-c3ccc(F)cc3)c2Cl)cc1Cl	n	n	n	n	x
C[C@H]1CN([C@@H](C)CO)C(=O)c2cccc(NC(=O)Nc3ccc(C(F)(F)F)cc3)c2O[C@@H]1CN(C)S(=O)(=O)c1ccc(Cl)cc1	9.2	58	n	24	n
COc1ccc2nc3n(c(=O)c2c1)-c1cc2ccccc2cc1C(=O)NC3Cc1ccccc1 (configuration not stated)	n	78	n	n	n
O=C(Nc1ccc(Cc2ccncc2)cc1)c1ccc(Cl)c([N+](=O)[O-])c1	n	56	n	n	63
O=C(c1ccccc1)N(C(=O)c1ccccc1)c1ncnc2c1C(c1ccccc1)c1c(ccc3ccccc13)O2 (configuration not stated)	n	62	n	n	n
SMILES	ADAM17 inh	FAS-TE inh	SENP1 FRET inh	ADAM10 inh	FAS-TE conf
CCn1c(SCC(=O)Nc2ncc(C(F)(F)F)cc2Cl)nnc1-c1ccccc1	n	69.8	n	n	73.1
CCOC(=O)c1c(NC(=O)c2ccc(N3C(=O)[C@@H]4[C@H](C3=O)[C@H]3C=C[C@@H]4C3)cc2)sc2c1CCCC2	n	62	n	n	n
Cc1ccc(CNC(=O)OC(C)(C)C)c(/C=C/S(=O)(=O)NCCc2ccccc2)c1	n	x	x	n	x
COC(=O)C1CN(Cc2cn(Cc3ccc(OC)cc3)nn2)CCS(=O)(=O)N1Cc1ccc(OC)cc1 (configuration not stated)	n	x	x	n	x
O=C(NC12CC3CC(CC(C3)C1)C2)c1ccc([N+](=O)[O-])cc1	n	n	n	n	x
O=[N+]([O-])c1ccc(O)c(/C=N/Nc2nc3ccccc3[nH]2)c1	n	n	n	n	x
CC1=Nc2ccccc2N=C(NC(=O)c2ccccc2)C1c1ccc(Cl)cc1 (configuration not stated)	n	n	n	n	x
Cc1ccc(S(=O)(=O)N(C)c2c(C)ccc(S(=O)(=O)N3CCN(C)CC3)c2C)cc1	n	n	n	n	x
C=CCOc1c(Br)cc(/C=N/Nc2ccc(C(=O)O)cc2)cc1OCC	n	54	n	n	72
O=[N+]([O-])c1c(Nc2cccc(O)c2)cc(Cl)c2nonc12	n	78	n	n	50
COc1ccc(S(=O)(=O)N(C(=O)c2ccncc2)c2ccc3oc4c(c3c2)CCCC4)cc1	n	60	n	n	n
O=C(O)COc1ccccc1C(Nc1cccnc1)c1cc(Cl)c2cccnc2c1O (configuration not stated)	x	n	n	x	x
O=C(NC12CC3CC(CC(C3)C1)C2)c1cc([N+](=O)[O-])ccc1Cl	n	59.3	n	n	n
COC(=O)[C@@H](c1ccccc1)N(C)S(=O)(=O)c1cccc(S(=O)(=O)N(C)[C@@H](C(=O)OC)c2ccccc2)c1	n	53	n	n	n
N#Cc1sc(C(N)=O)c(-c2ccccc2)c1-c1ccccc1	n	n	n	n	x
O=C(NCc1ccccc1)c1cccc(COc2ccccc2Cl)c1	n	n	n	n	x
COc1ccc(C(=O)N2CCN(CCc3ccccc3)CC2)cc1[N+](=O)[O-]	n	87	n	n	90
CCCCCCCCN1C(=O)[C@@H](CC(=O)NCc2cccs2)C[C@@]2(C(=O)OC)C1=C[C@H](COCc1ccccc1)O[C@@H]2C	n	x	x	n	x
O=C(Nc1cc(S(=O)(=O)N2CCOCC2)ccc1Cl)C(=O)c1c(-c2ccccc2)cc2ccccn12	n	76	n	n	x
CCN1CCCCC(NC(=O)c2cc(OC)c(OC)c(OC)c2)C1=O (configuration not stated)	n	x	x	n	x
CCN(C(=O)c1ccco1)c1nc(CC(=O)Nc2ccc(Cl)cc2)cs1	n	n	n	n	x
COC(=O)[C@]12C[C@H](CC(=O)N3CCCCC3)C(=O)N(Cc3ccccc3)C1=C[C@H](C(C)(C)C)O[C@@H]2C	n	x	x	n	x
COc1ccc(N=Nc2c(C)n[nH]c2C)cc1	n	n	n	n	x
O=C(NCCC1=CCCCC1)C1CCN(S(=O)(=O)c2ccccc2[N+](=O)[O-])CC1	n	x	x	n	x
